Data from ChEMBL document CHEMBL1123067, “Evaluation of the brain-specific delivery of radioiodinated (iodophenyl)alkyl-substituted amines coupled to a dihydropyridine carrier” (J Med Chem, 1985).

Columns and labels:
Type in all cases: ADME, organism-based
Rattus norvegicus [1] = assay: Distribution of radioactivity in blood tissues of Sprague-Dawley rats after 15 min injecton by intravenously; 0.35-0.37; conditions: in vivo, iv, 0.25 h
Method in brief: (§1)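 Female Sprague-Dawley rats, 10–12 weeks old (170–200 g), fed ad libitum. The ¹²⁵I-labelled agent was dissolved in minimal Me2SO, diluted with saline to a final 20% Me2SO, filtered (0.22 μm), and injected into a lateral tail vein under ether anaesthesia. Tissues were counted against samples of the injected solution and expressed as % injected dose/g (mean, range). Brain/blood ratio is from the means.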

Rattus norvegicus [2] = assay: Distribution of radioactivity in heart tissues of Sprague-Dawley rats after 15 min injecton by intravenously; 0.24-0.28; conditions: in vivo, iv, 0.25 h; method in brief: as §1
Rattus norvegicus [3] = assay: Distribution of radioactivity in lung tissues of Sprague-Dawley rats after 60 min injecton by intravenously; 0.3-0.36; conditions: in vivo, iv, 1 h
Rattus norvegicus [4] = assay: Distribution of radioactivity in kidney tissues of Sprague-Dawley rats after 5 min injecton by intravenously; 13.02-19.07; conditions: in vivo, iv
Rattus norvegicus [5] = assay: Distribution of radioactivity in lung tissues of Sprague-Dawley rats after 5 min injecton by intravenously; 0.47-0.56; conditions: in vivo, iv
Rattus norvegicus [6] = assay: Distribution of radioactivity in liver tissues of Sprague-Dawley rats after 60 min injecton by intravenously; 0.75-1.14; conditions: in vivo, iv, 1 h
Rattus norvegicus [7] = assay: Distribution of radioactivity in heart tissues of Sprague-Dawley rats after 5 min injecton by intravenously; 0.24-0.29; conditions: in vivo, iv
Rattus norvegicus [8] = assay: Distribution of radioactivity in brain tissues of Sprague-Dawley rats after 5 min injecton by intravenously; 0.02-0.03; conditions: in vivo, iv; method in brief: as §1
Rattus norvegicus [9] = assay: Distribution of radioactivity in kidney tissues of Sprague-Dawley rats after 15 min injecton by intravenously; 1.12-2.04; conditions: in vivo, iv, 0.25 h
Rattus norvegicus [10] = assay: Distribution of radioactivity in brain tissues of Sprague-Dawley rats after 15 min injecton by intravenously; 0.03-0.03; conditions: in vivo, iv, 0.25 h; method in brief: as §1
Rattus norvegicus [11] = assay: Distribution of radioactivity in heart tissues of Sprague-Dawley rats after 60 min injecton by intravenously; 0.19-0.23; conditions: in vivo, iv, 1 h
Rattus norvegicus [12] = assay: Distribution of radioactivity in lung tissues of Sprague-Dawley rats after 15 min injecton by intravenously; 0.4-0.54; conditions: in vivo, iv, 0.25 h
Rattus norvegicus [13] = assay: Distribution of radioactivity in kidney tissues of Sprague-Dawley rats after 60 min injecton by intravenously; 0.48-0.72; conditions: in vivo, iv, 1 h
Rattus norvegicus [14] = assay: Distribution of radioactivity in liver tissues of Sprague-Dawley rats after 5 min injecton by intravenously; 6.76-10.44; conditions: in vivo, iv
Rattus norvegicus [15] = assay: Distribution of radioactivity in liver tissues of Sprague-Dawley rats after 15 min injecton by intravenously; 4.01-4.81; conditions: in vivo, iv, 0.25 h
Rattus norvegicus [16] = assay: Distribution of radioactivity in blood tissues of Sprague-Dawley rats after 60 min injecton by intravenously; 0.25-0.32; conditions: in vivo, iv, 1 h; method in brief: as §1
Rattus norvegicus [17] = assay: Distribution of radioactivity in brain tissues of Sprague-Dawley rats after 60 min injecton by intravenously; 0.02-0.03; conditions: in vivo, iv, 1 h; method in brief: as §1
Rattus norvegicus [18] = assay: Distribution of radioactivity in blood tissues of Sprague-Dawley rats after 5 min injecton by intravenously; 0.34-0.48; conditions: in vivo, iv; method in brief: as §1

Compound: C[n+]1cccc(C(=O)NCCc2ccc([125I])cc2)c1
- Distribution (Rattus norvegicus [1]): 0.36%
- Distribution (Rattus norvegicus [2]): 0.26%
- Distribution (Rattus norvegicus [3]): 0.32%
- Distribution (Rattus norvegicus [4]): 16.46%
- Distribution (Rattus norvegicus [5]): 0.47%
- Distribution (Rattus norvegicus [6]): 0.93%
- Distribution (Rattus norvegicus [7]): 0.25%
- Distribution (Rattus norvegicus [8]): 0.03%
- Distribution (Rattus norvegicus [9]): 1.46%
- Distribution (Rattus norvegicus [10]): 0.03%
- Distribution (Rattus norvegicus [11]): 0.2%
- Distribution (Rattus norvegicus [12]): 0.47%
- Distribution (Rattus norvegicus [13]): 0.56%
- Distribution (Rattus norvegicus [14]): 8.03%
- Distribution (Rattus norvegicus [15]): 4.33%
- Distribution (Rattus norvegicus [16]): 0.27%
- Distribution (Rattus norvegicus [17]): 0.02%
- Distribution (Rattus norvegicus [18]): 0.39%
